The target in test [1] is T1, Amyloid-beta precursor protein (Homo sapiens, UniProt P05067). The test can be described thus: Inhibition of amyloid beta (1 to 42) (unknown origin) oligomer assembly at 50 uM after 30 mins by biotinyl-streptavidin assay. The gist of the method:
(§1)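 Biotinyl-Aβ(1-42) was dried from HFIP, disaggregated with TFA for 10 min at room temperature, and taken up in DMSO (500 nM). Monomer was mixed into PBS containing the compound and 1% DMSO at ambient temperature. After 30 min, 0.3% Tween 20 stopped assembly. Oligomers were captured on NeutrAvidin, detected with SA-HRP and TMB, and read at OD450. Solvent control = 100%.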

Test [2] concerns the target T1, Amyloid-beta precursor protein. The test can be described thus: Inhibition of amyloid beta ((1 to 42) (unknown origin) oligomer assembly after 30 mins by biotinyl-streptavidin assay. The procedure, abridged:
as §1

Test [3] shares this target. The test can be described thus: Inhibition of amyloid beta (1 to 42) (unknown origin) oligomer dissociation at 50 uM after 16 to 18 hrs by ELISA. The gist of the method: (§2)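 Disaggregated biotinyl-Aβ(1-42) was diluted in PBS (pH 7.5) to 33.7 nM monomer to preform oligomers. Oligomers (16.8 nM, in PBS + 0.3% Tween 20) were combined with PBS containing the compound and 1% DMSO. The mixture was shaken at 150 rpm at room temperature for 16-18 h. Remaining oligomers were captured on NeutrAvidin and measured by SA-HRP/TMB at OD450.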

The target is the same in test [4]. The test can be described thus: Inhibition of amyloid beta (1 to 42) (unknown origin) oligomer dissociation after 16 to 18 hrs by ELISA. The procedure, abridged:
as §2

Another test concerns the target Cholinesterase (Homo sapiens, UniProt P06276). The test can be described thus: Inhibition of BuChE (unknown origin) by Ellman method. The gist of the method: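 Equine serum BuChE in 0.1 M phosphate buffer pH 8 with 0.34 mM DTNB, 0.02 unit/mL enzyme and 0.55 mM S-butyrylthiocholine chloride. Inhibitor concentration dependence over 0–50 μM. Percent inhibition versus no-inhibitor control used to derive IC50.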

The next test concerns the target Acetylcholinesterase (Homo sapiens, UniProt P22303). The test can be described thus: Inhibition of AChE (unknown origin) by Ellman method.
For test [5], the target named is T1, Amyloid-beta precursor protein. The test can be described thus: Inhibition of amyloid beta (1 to 40) (unknown origin) fibril formation assessed as shorter assemblies at 10 uM after 6 days by atomic force microscopy relative to control.

Data on eight molecules can be found in ChEMBL document CHEMBL2380294, “Design, synthesis and biological activity of multifunctional α,β-unsaturated carbonyl scaffolds for Alzheimer's disease” (Bioorg Med Chem Lett, 2013).

The source made the active and inactive calls. The rule behind the calls is not given here. Bounds are passed on as bounds.

T1 sequence (P05067 whole entry): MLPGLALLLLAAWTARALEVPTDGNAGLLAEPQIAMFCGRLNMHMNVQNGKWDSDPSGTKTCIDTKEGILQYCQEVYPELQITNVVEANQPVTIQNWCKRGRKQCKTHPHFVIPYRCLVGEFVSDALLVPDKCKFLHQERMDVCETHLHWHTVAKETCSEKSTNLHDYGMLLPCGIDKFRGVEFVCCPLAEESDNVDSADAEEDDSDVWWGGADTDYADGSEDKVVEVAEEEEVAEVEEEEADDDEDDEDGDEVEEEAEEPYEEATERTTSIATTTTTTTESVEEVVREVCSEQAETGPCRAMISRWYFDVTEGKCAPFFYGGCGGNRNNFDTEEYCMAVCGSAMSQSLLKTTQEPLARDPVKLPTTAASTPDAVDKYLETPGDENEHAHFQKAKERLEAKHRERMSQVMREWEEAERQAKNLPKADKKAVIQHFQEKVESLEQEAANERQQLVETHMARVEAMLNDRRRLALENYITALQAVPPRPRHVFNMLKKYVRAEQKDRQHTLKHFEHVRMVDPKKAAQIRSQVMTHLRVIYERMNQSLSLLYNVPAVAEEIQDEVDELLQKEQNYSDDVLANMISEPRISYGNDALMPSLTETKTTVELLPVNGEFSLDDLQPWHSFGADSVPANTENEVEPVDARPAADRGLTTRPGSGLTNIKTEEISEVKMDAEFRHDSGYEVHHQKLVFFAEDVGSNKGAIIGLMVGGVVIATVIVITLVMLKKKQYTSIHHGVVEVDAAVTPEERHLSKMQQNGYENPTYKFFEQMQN
Chain of Acetylcholinesterase (P22303 whole entry): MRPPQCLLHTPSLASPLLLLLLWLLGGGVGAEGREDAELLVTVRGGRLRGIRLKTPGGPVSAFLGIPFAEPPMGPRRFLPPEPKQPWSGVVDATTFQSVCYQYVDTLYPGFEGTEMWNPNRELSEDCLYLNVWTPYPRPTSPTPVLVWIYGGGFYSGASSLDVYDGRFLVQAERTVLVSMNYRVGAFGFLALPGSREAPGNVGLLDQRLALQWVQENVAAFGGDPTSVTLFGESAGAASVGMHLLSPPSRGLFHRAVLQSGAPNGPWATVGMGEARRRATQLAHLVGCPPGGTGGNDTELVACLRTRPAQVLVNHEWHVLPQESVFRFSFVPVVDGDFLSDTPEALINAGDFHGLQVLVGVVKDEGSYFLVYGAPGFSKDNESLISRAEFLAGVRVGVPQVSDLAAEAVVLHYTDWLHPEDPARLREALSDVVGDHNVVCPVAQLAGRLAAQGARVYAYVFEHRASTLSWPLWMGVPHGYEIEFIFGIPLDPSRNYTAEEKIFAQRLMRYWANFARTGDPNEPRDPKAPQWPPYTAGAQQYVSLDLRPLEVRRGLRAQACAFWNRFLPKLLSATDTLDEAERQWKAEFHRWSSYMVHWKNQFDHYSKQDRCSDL
Chain of Cholinesterase (P06276 whole entry): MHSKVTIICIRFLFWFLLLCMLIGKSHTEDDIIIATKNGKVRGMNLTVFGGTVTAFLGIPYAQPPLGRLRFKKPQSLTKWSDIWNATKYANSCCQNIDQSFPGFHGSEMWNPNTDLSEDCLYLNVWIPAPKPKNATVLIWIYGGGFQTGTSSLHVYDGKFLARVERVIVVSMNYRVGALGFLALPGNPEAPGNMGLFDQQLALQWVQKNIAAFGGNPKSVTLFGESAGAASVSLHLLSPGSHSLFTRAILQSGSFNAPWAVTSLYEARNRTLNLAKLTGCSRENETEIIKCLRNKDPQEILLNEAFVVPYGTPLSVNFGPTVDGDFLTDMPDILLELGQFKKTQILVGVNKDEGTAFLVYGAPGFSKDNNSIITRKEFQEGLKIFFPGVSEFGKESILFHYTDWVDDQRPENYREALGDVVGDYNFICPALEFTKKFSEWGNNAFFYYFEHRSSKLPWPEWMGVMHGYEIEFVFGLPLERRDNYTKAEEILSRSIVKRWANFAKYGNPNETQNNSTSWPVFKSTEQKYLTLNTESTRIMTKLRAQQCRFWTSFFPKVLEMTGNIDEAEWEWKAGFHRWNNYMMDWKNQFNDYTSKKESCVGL

In the case of `COc1ccc2cc(C(=O)CN3CCN(c4ncccn4)CC3)c(=O)oc2c1`, the inhibition is greater than 65% in test [1] and less than 95% in test [3]. Also, the IC50 stood at 1 µM in test [2] and 4 µM in test [4].
For `COc1ccc2cc(C(=O)CN3CCC(Cc4ccccc4)CC3)c(=O)oc2c1`, the inhibition in test [1] was greater than 65%; in test [3] it was less than 95%. The molecule also came in with an IC50 in test [2] of 36 µM.
Take `CCN(CC)Cc1cccc(C(=O)/C=C/c2ccc(-c3ccccc3)cc2)c1`: at Cholinesterase, the half-maximal inhibitory concentration (IC50) came to 8.27 µM.
`COc1ccc2cc(C(=O)CN3CCC(c4ccccc4)CC3)c(=O)oc2c1`: the inhibition in test [1] is greater than 65%; in test [3], less than 95%. The results for the IC50 in test [2] and in test [4] were 14 µM and 29 µM, respectively.
As to `COc1ccc2cc(C(=O)CN3CCN(c4ccccn4)CC3)c(=O)oc2c1`, the inhibition was greater than 65% in test [1] and less than 95% in test [3].
With `COc1ccc2cc(C(=O)CN3CCOCC3)c(=O)oc2c1`, the figures for the inhibition in test [1] and in test [3] were greater than 65% and less than 95%, respectively. The IC50 is 29 µM in test [2] and 5 µM in test [4].
For `COc1ccc2cc(C(=O)CN3CCN(Cc4ccccc4)CC3)c(=O)oc2c1`, the inhibition in test [1] is greater than 65%; in test [3] it was less than 95%. The IC50 stood at 1.76 µM against Acetylcholinesterase and 36 µM in test [2]. In addition, the inhibition result in test [5] was “Active”.
For the molecule `COc1ccc2cc(C(=O)CN3CCN(c4ccccc4)CC3)c(=O)oc2c1`, the inhibition in test [1] was greater than 65%; in test [3], less than 95%. For the same molecule, the IC50 in test [2] is 21 µM; in test [4], 6.5 µM.
